From PubChem
PostGolgi ctrl: growth of the yeast control strain, post-Golgi counter-screen; efflux-deficient yeast background strain, growth absorbance A615, 16 h; inhibition, % at 10 µM; 98,000 compounds, 5% hits
E coli WT exp: growth inhibitors of E. coli BW25113 wild type | growth inhibition, % at 100 µM | OD600 absorbance | 98,000 compounds, 0.15% hits;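 active means growth inhibition above about 50% at one test dose, limit read from the data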;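 further: growth measured after 20 h incubation at 37 °C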
tolC growth inh: blocks growth of E. coli BW25113 tolC mutant. growth inhibition, % at 10 µM (by protocol). OD615. 65,000 compounds, 2.2% hits;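 active means growth inhibition at or above a cutoff equal to the mean over every tested compound plus 3 SD, cut at about 60% in these data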;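 further: growth measured after 20 h incubation at 37 °C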
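Assay system: tolC-deleted E. coli BW25113. Medium: kanamycin-containing LB broth (50 µg/mL). Dosing: 10 µM final, single dose. Timing: bacterial growth with compound for 20 h at 37 °C. Detection: A615 absorbance measurement. Read-out basis: growth inhibition in percent.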
EphB4 ephrin blk: blocks human EphB4 binding to ephrin-B2 | EphB4 LBD / TNYL-RAW-Alexa532 peptide, fluorescence polarization | inhibition, % at 7 µM | 97,000 compounds, 0.15% hits | AID 720;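 active means inhibition above the screen-wide mean inhibition plus 3 SD, cut at about 15% in these data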;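 further: 0% = DMSO wells and 100% = excess unlabeled TNYL-RAW peptide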
Target sequence (P54760 whole entry, looked up, the tested form may be a part): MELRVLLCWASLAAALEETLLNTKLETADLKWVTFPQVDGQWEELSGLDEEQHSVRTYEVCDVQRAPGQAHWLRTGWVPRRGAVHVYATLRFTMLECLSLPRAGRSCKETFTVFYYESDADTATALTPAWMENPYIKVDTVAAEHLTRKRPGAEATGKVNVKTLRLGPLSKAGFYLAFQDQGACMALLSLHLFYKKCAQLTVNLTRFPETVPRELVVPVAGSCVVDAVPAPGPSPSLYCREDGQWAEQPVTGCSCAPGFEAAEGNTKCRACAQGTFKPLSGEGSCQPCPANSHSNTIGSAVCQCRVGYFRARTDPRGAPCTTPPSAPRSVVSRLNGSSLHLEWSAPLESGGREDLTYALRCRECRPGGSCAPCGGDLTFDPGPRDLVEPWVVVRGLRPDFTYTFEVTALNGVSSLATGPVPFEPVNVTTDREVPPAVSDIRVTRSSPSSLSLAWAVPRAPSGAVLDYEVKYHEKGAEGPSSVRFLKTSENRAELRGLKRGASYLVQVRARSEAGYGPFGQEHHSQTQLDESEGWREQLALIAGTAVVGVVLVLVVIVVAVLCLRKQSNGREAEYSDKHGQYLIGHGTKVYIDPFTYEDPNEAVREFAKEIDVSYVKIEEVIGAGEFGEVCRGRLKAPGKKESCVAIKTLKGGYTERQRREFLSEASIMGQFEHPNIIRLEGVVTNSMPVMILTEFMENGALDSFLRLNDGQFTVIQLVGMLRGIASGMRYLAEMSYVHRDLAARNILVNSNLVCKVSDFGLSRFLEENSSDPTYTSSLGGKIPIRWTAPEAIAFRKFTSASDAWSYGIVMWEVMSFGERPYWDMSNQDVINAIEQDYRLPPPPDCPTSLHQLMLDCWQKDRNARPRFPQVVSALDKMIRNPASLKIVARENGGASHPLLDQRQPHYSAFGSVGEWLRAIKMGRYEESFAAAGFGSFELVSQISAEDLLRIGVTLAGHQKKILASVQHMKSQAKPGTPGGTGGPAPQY
PostGolgi yeast: growth inhibition of a yeast mutant, post-Golgi transport screen | post-Golgi transport phenotypic cell assay | inhibition, % at 10 µM | 98,000 compounds, 0.9% hits;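 further: yeast cells grown in 1536-well plates; yeast grown about 18 h at 30C before absorbance read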
The depositor's hits bear a star. A selection: hits, their analogues and other compounds. The true share with any hit is near 6%. Unless noted, no stated cut-off is given here; in the data, active means inhibition above about 30%; inactive means the rest.

What do the screens show for `Cc1cc(C)n2nc(SCc3nnc(SCc4ccccc4C)s3)nc2n1`?
PostGolgi ctrl: 20; E coli WT exp: -21; EphB4 ephrin blk: 9; PostGolgi yeast: 14

How did Cc1ccc(NC(=O)/C(=C\c2ccccc2)NC(=O)/C=C/c2ccccc2)cc1 do in these assays?
PostGolgi ctrl: 6; E coli WT exp: -11; EphB4 ephrin blk: 6; PostGolgi yeast: -1

Results for Cc1cc(NS(=O)(=O)c2ccc(NC(=O)C(C)Oc3ccc(Cl)cc3)cc2)no1 (centres undefined) ?
PostGolgi ctrl: 4; E coli WT exp: 8; EphB4 ephrin blk: 1; PostGolgi yeast: 0

How did CCOC(=O)c1ccc(N=c2sc(C(=O)OC)cc(=O)n2CCCN2CCOCC2)cc1 do in these assays?
PostGolgi ctrl: 2; E coli WT exp: -1; tolC growth inh: 0; EphB4 ephrin blk: 3; PostGolgi yeast: -9

What do the screens show for `CC(O)c1cccc(NC(=O)CCC(=O)O)c1` (centres undefined)?
PostGolgi ctrl: -6; E coli WT exp: -16; tolC growth inh: 3; EphB4 ephrin blk: 19*; PostGolgi yeast: -10

Results for c1ccc(CCNc2ncnc3c2cnn3-c2ccccc2)cc1 ?
tolC growth inh: 73*; EphB4 ephrin blk: 3

What do the screens show for `Cc1ccc(CNCCC2=CCCCC2)cc1`?
PostGolgi ctrl: 14; E coli WT exp: 17; EphB4 ephrin blk: -4; PostGolgi yeast: -5

Results for Cc1cc(Cl)ccc1OCC(=O)Nc1ccccc1N1CCOCC1 ?
PostGolgi ctrl: 23; E coli WT exp: -19; tolC growth inh: 86*; EphB4 ephrin blk: 0; PostGolgi yeast: -5

How did N#Cc1c(-c2cccs2)nc(SCC(=O)c2cccs2)[nH]c1=O do in these assays?
PostGolgi ctrl: -6; E coli WT exp: 2; EphB4 ephrin blk: 4; PostGolgi yeast: 15

How did Cc1cccc(-c2cc3nc4c(c(N5CCOCC5)n3n2)CCCC4)c1 do in these assays?
PostGolgi ctrl: 72*; E coli WT exp: -16; tolC growth inh: 85*; EphB4 ephrin blk: -1; PostGolgi yeast: -7

Results for CCN(CC)C(=O)Cn1ncc2c1-c1ccccc1OC2 ?
PostGolgi ctrl: 2; E coli WT exp: 5; tolC growth inh: -6; EphB4 ephrin blk: 1; PostGolgi yeast: 2

Results for O=C(Cn1ncc2c(=O)oc3ccccc3c21)N1CCN(c2ccccn2)CC1 ?
PostGolgi ctrl: 12; E coli WT exp: 4; tolC growth inh: -2; EphB4 ephrin blk: -1; PostGolgi yeast: 35*

What do the screens show for `Cc1n[nH]c(C)c1S(=O)(=O)N(CC(=O)NC1CCCC1)c1ccc(C(C)C)cc1`?
PostGolgi ctrl: 4; E coli WT exp: -7; tolC growth inh: 3; EphB4 ephrin blk: -7; PostGolgi yeast: -5

Results for Cc1nc(N)c(C#N)c(-c2ccccc2)c1C ?
PostGolgi ctrl: 31*; E coli WT exp: -5; tolC growth inh: -2; EphB4 ephrin blk: 5; PostGolgi yeast: -1

How did Cc1ccc(C(=O)Nc2cc(Cl)ccc2N2CCCCC2)s1 do in these assays?
PostGolgi ctrl: 20; E coli WT exp: -1; EphB4 ephrin blk: 2; PostGolgi yeast: 0

Results for CCN(CC)CC(=O)Nc1cc(C)c2c(=O)oc3ccccc3c2n1 ?
tolC growth inh: -4

Results for Cc1cc(C)nc(NC(=O)COc2cc(Cl)cc(Cl)c2)n1 ?
PostGolgi ctrl: 32*; E coli WT exp: -3; EphB4 ephrin blk: 2; PostGolgi yeast: 9

Results for CC(=O)c1cnc2nc(C)nn2c1C ?
PostGolgi ctrl: -5; E coli WT exp: 9; tolC growth inh: -31; EphB4 ephrin blk: 4; PostGolgi yeast: 32*

What do the screens show for `O=C1C2C3C=CC([C@@H]2C(=O)N1C1CCCCC1)[C@H]1C(=O)N(C2CCCCC2)C(=O)C31` (some centres undefined)?
PostGolgi ctrl: 13; E coli WT exp: -7; EphB4 ephrin blk: 8; PostGolgi yeast: 6

Results for COc1ccc2nc(SCC(=O)Nc3ccc(S(=O)(=O)Nc4nccc(C)n4)cc3)[nH]c2c1 ?
PostGolgi ctrl: 6; E coli WT exp: 8; EphB4 ephrin blk: -3; PostGolgi yeast: -2

How did C=C(C)C1Cc2c(C)nn(-c3cccc4ccccc34)c2C1 (centres undefined) do in these assays?
PostGolgi ctrl: 40*; E coli WT exp: 5; EphB4 ephrin blk: -1; PostGolgi yeast: 10

Results for C=CCn1c(SCC(=O)Nc2c(C)cccc2C)nnc1-c1cnccn1 ?
PostGolgi ctrl: 1; E coli WT exp: -2; tolC growth inh: -5; EphB4 ephrin blk: -8; PostGolgi yeast: -1

How did CC(C)C(C(=O)NCc1ccco1)N(C(=O)CNS(=O)(=O)c1ccc(Cl)cc1)C1CCCC1 (centres undefined) do in these assays?
PostGolgi ctrl: -6; E coli WT exp: 2; tolC growth inh: 73*; EphB4 ephrin blk: -5; PostGolgi yeast: 1
